Results from ChEMBL document CHEMBL1649269, “In vitro activities of three new dihydrofolate reductase inhibitors against clinical isolates of gram-positive bacteria” (2009).
Converted amounts (≈) assume the structure as drawn.

Experiments:
Streptococcus mitis [1] = experiment: Antimicrobial activity against Streptococcus mitis by broth dilution method
Staphylococcus aureus [2] = experiment: Antimicrobial activity against methicillin-resistant Staphylococcus aureus by agar dilution method; type: functional
In short: (§1)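 MICs against clinical MRSA or MSSA isolates by CLSI agar dilution, with S. aureus ATCC 29213 as control strain. Percentage of susceptible isolates was calculated from the MICs using CLSI breakpoints.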

Streptococcus mitis [3] = experiment: Antimicrobial activity against Streptococcus mitis assessed as susceptible isolates by agar dilution method; type: functional; conditions: in the assay text read “broth dilution method” for “agar dilution method”
In short: (§2)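 Clinical isolates of beta-hemolytic streptococci, S. mitis and S. pneumoniae were tested by CLSI methodology, with Mueller-Hinton medium supplemented with 5% lysed horse blood. S. aureus ATCC 29213 and S. pneumoniae ATCC 49619 served as control strains. The percentage of susceptible isolates was derived from CLSI breakpoints.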

Corynebacterium sp. [4] = experiment: Antimicrobial activity against Corynebacterium spp. assessed as susceptible isolates by agar dilution method; type: functional
[5] = Antimicrobial activity against Group C Streptococcus assessed as susceptible isolates by agar dilution method; type: functional, Streptococcus sp. 'group C'
In short: as §2

Corynebacterium sp. [6] = experiment: Antimicrobial activity against Corynebacterium spp. by agar dilution method; type: functional
[7] = system: Streptococcus sp. 'group B'; experiment: Antimicrobial activity against Group B Streptococcus assessed as susceptible isolates by agar dilution method; type: functional
In short: as §2

Staphylococcus [8] = experiment: Antimicrobial activity against Coagulase-negative Staphylococcus by agar dilution method; type: functional
In short: (§3)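 CLSI agar dilution MIC testing of clinical isolates of staphylococci and Listeria. S. aureus ATCC 29213 and S. pneumoniae ATCC 49619 served as control strains. The percentage of susceptible isolates was calculated from CLSI breakpoints.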

Streptococcus pneumoniae [9] = experiment: Antimicrobial activity against Streptococcus pneumoniae assessed as susceptible isolates by agar dilution method; type: functional
In short: as §2

Listeria monocytogenes [10] = experiment: Antimicrobial activity against Listeria monocytogenes assessed as susceptible isolates by agar dilution method; type: functional
In short: as §3

[11] = system: Streptococcus sp. 'group A'; experiment: Antimicrobial activity against Group A Streptococcus assessed as susceptible isolates by agar dilution method; type: functional
In short: as §2

Staphylococcus aureus [12] = experiment: Antimicrobial activity against methicillin-sensitive Staphylococcus aureus assessed as susceptible isolates by agar dilution method; type: functional
In short: as §1

Staphylococcus aureus [13] = experiment: Antimicrobial activity against Heterovancomycin-resistant Staphylococcus aureus by agar dilution method; type: functional
In short: (§4)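 Clinical S. aureus isolates classed as hVISA or VISA by population analysis profiling. MICs by CLSI agar dilution, with S. aureus ATCC 29213 as control strain.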

Staphylococcus aureus [14] = experiment: Antimicrobial activity against methicillin-sensitive Staphylococcus aureus by agar dilution method; type: functional
In short: as §1

Listeria monocytogenes [15] = experiment: Antimicrobial activity against Listeria monocytogenes by agar dilution method; type: functional
In short: as §3

Staphylococcus [16] = experiment: Antimicrobial activity against Coagulase-negative Staphylococcus assessed as susceptible isolates by agar dilution method; type: functional
In short: as §3

[17] = Antimicrobial activity against Group C Streptococcus by agar dilution method; type: functional; conditions: Streptococcus sp. 'group C'
In short: as §2

[18] = system: Streptococcus sp. 'group A'; experiment: Antimicrobial activity against Group A Streptococcus by agar dilution method; type: functional
In short: as §2

Staphylococcus aureus [19] = experiment: Antimicrobial activity against vancomycin-resistant Staphylococcus aureus by agar dilution method; type: functional
In short: as §4

Streptococcus pneumoniae [20] = experiment: Antimicrobial activity against Streptococcus pneumoniae by agar dilution method; type: functional
In short: as §2

[21] = Antimicrobial activity against Group G Streptococcus assessed as susceptible isolates by agar dilution method; type: functional, Streptococcus sp. 'group G'
In short: as §2

[22] = Antimicrobial activity against Group G Streptococcus by agar dilution method; type: functional; conditions: Streptococcus sp. 'group G'
In short: as §2

[23] = system: Streptococcus sp. 'group B'; experiment: Antimicrobial activity against Group B Streptococcus by agar dilution method; type: functional
In short: as §2

## COc1cc(Cc2cnc(N)nc2N)cc(/C=C/C(=O)N2N=Cc3ccccc3C2c2cnc(N(C)C)nc2)c1OC (centres undefined)
Streptococcus mitis [1]
  MIC50: 0.03 µg/mL (≈ 0.053 µM)
Staphylococcus aureus [2]
  MIC50: 0.06 µg/mL (≈ 0.106 µM)
  MIC90: 0.25 µg/mL (≈ 0.442 µM)
Streptococcus mitis [3]
  Activity: 100%
Corynebacterium sp. [4]
  Activity: 83%
[5]
  Activity: 100%
Corynebacterium sp. [6]
  MIC50: 0.12 µg/mL (≈ 0.212 µM)
  MIC90: 4 µg/mL (≈ 7.07 µM)
[7]
  Activity: 100%
Staphylococcus [8]
  MIC50: 0.06 µg/mL (≈ 0.106 µM)
  MIC90: 8 µg/mL (≈ 14.1 µM)
Streptococcus pneumoniae [9]
  Activity: 100%
Listeria monocytogenes [10]
  Activity: 100%
[11]
  Activity: 100%
Staphylococcus aureus [12]
  Activity: 100%
Staphylococcus aureus [13]
  MIC50: 0.25 µg/mL (≈ 0.442 µM)
  MIC90: 0.25 µg/mL (≈ 0.442 µM)
Staphylococcus aureus [14]
  MIC50: 0.03 µg/mL (≈ 0.053 µM)
  MIC90: 0.03 µg/mL (≈ 0.053 µM)
Listeria monocytogenes [15]
  MIC: 0.03 µg/mL (≈ 0.053 µM)
  MIC50: 0.03 µg/mL (≈ 0.053 µM)
  MIC90: 0.03 µg/mL (≈ 0.053 µM)
Staphylococcus [16]
  Activity: 86%
[17]
  MIC50: 0.06 µg/mL (≈ 0.106 µM)
  MIC90: 0.06 µg/mL (≈ 0.106 µM)
[18]
  MIC: 0.06 µg/mL (≈ 0.106 µM)
  MIC50: 0.06 µg/mL (≈ 0.106 µM)
  MIC90: 0.06 µg/mL (≈ 0.106 µM)
Staphylococcus aureus [19]
  MIC50: 0.25 µg/mL (≈ 0.442 µM)
  MIC90: 0.5 µg/mL (≈ 0.884 µM)
Streptococcus pneumoniae [20]
  MIC50: 0.12 µg/mL (≈ 0.212 µM)
  MIC90: 0.25 µg/mL (≈ 0.442 µM)
[21]
  Activity: 100%
[22]
  MIC: 0.06 µg/mL (≈ 0.106 µM)
  MIC50: 0.06 µg/mL (≈ 0.106 µM)
  MIC90: 0.06 µg/mL (≈ 0.106 µM)
[23]
  MIC: 0.06 µg/mL (≈ 0.106 µM)
  MIC50: 0.06 µg/mL (≈ 0.106 µM)
  MIC90: 0.12 µg/mL (≈ 0.212 µM)

## COc1cc(Cc2cnc(N)nc2N)cc(/C=C/C(=O)N2N=Cc3ccccc3C2c2cnc(N3CCOCC3)nc2)c1OC (centres undefined)
Streptococcus mitis [1]
  MIC50: 0.015 µg/mL (≈ 0.0247 µM)
Staphylococcus aureus [2]
  MIC: 0.06 µg/mL (≈ 0.0987 µM)
  MIC50: 0.06 µg/mL (≈ 0.0987 µM)
  MIC90: 0.06 µg/mL (≈ 0.0987 µM)
Streptococcus mitis [3]
  Activity: 100%
Corynebacterium sp. [4]
  Activity: 83%
[5]
  Activity: 100%
Corynebacterium sp. [6]
  MIC50: 0.12 µg/mL (≈ 0.197 µM)
  MIC90: 4 µg/mL (≈ 6.58 µM)
[7]
  Activity: 100%
Staphylococcus [8]
  MIC50: 0.06 µg/mL (≈ 0.0987 µM)
  MIC90: 4 µg/mL (≈ 6.58 µM)
Streptococcus pneumoniae [9]
  Activity: 100%
Listeria monocytogenes [10]
  Activity: 100%
[11]
  Activity: 100%
Staphylococcus aureus [12]
  Activity: 100%
Staphylococcus aureus [13]
  MIC50: 0.06 µg/mL (≈ 0.0987 µM)
  MIC90: 0.06 µg/mL (≈ 0.0987 µM)
Staphylococcus aureus [14]
  MIC50: 0.12 µg/mL (≈ 0.197 µM)
  MIC90: 0.25 µg/mL (≈ 0.411 µM)
Listeria monocytogenes [15]
  MIC: 0.06 µg/mL (≈ 0.0987 µM)
  MIC50: 0.06 µg/mL (≈ 0.0987 µM)
  MIC90: 0.06 µg/mL (≈ 0.0987 µM)
Staphylococcus [16]
  Activity: 86%
[17]
  MIC50: 0.06 µg/mL (≈ 0.0987 µM)
  MIC90: 0.12 µg/mL (≈ 0.197 µM)
[18]
  MIC50: 0.06 µg/mL (≈ 0.0987 µM)
  MIC90: 0.12 µg/mL (≈ 0.197 µM)
Staphylococcus aureus [19]
  MIC: 0.06 µg/mL (≈ 0.0987 µM)
  MIC50: 0.06 µg/mL (≈ 0.0987 µM)
  MIC90: 0.5 µg/mL (≈ 0.823 µM)
Streptococcus pneumoniae [20]
  MIC50: 0.12 µg/mL (≈ 0.197 µM)
  MIC90: 0.12 µg/mL (≈ 0.197 µM)
[21]
  Activity: 100%
[22]
  MIC: 0.03 µg/mL (≈ 0.0494 µM)
  MIC50: 0.03 µg/mL (≈ 0.0494 µM)
  MIC90: 0.06 µg/mL (≈ 0.0987 µM)
[23]
  MIC: 0.06 µg/mL (≈ 0.0987 µM)
  MIC50: 0.06 µg/mL (≈ 0.0987 µM)
  MIC90: 0.12 µg/mL (≈ 0.197 µM)
